Experimental data published in ChEMBL document CHEMBL5252546, “Salutaxel, a Conjugate of Docetaxel and a Muramyl Dipeptide (MDP) Analogue, Acts as Multifunctional Prodrug That Inhibits Tumor Growth and Metastasis” (J Med Chem, 2018).
The source made the active and inactive calls. The rule behind the calls is not given here.

Key:
4T1 [1] = experiment: Antitumor activity against mouse 4T1 cells implanted in BALB/c mouse assessed as decrease in lung MMP2 expression level at 5.7 mg/kg,iv administrated once per week for 4 weeks by western blot assay; assay type: functional, organism-based
Outline: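 4T1 cells injected into mammary fat pads of BALB/c mice. Saline vehicle or test article given iv once weekly for 4 weeks. Spleen, lung and tumor lysates immunoblotted for MMP2/MMP9 with β-actin as loading control. Bands averaged over five mice per group, representative of two independent experiments.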

4T1 [2] = experiment: Antitumor activity against mouse 4T1 cells implanted in BALB/c mouse assessed as decrease in spleen MDSC cells at 5.7 mg/kg,iv measured after 28 days (reference value: 38%); assay type: functional; set-up: scale not given: the % may be the effect or the level left; conditions: time 28 day
Outline: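 Splenocytes taken from 4T1 fat-pad tumor-bearing BALB/c mice after 28 days of tumor growth with weekly iv dosing. Cells stained with anti-CD11b PE and anti-Gr-1 FITC, and the Gr-1+CD11b+ percentage scored by flow cytometry. Eight mice per treated group, five naive. Mean ± SEM.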

[3] = AUC (0-infinity) in male Beagle dog at 4 mg/kg,iv measured upto 24 hrs; assay type: ADME, organism-based, Canis lupus familiaris; set-up: dose 4 mg/kg, time < 24 hrs, route iv; conditions: in vivo
Outline: (§1)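 Single iv dose: rats 2, 4 or 8 mg/kg by intravenous injection; Beagle dogs 1, 2 or 4 mg/kg by intravenous infusion. Plasma concentration–time data were analysed by sex and pooled. Reported parameters: Cmax, Tmax, AUC0−t, AUC0−∞, MRT0−∞, t1/2, CL, Vss, given as mean ± SD.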

[4] = Stability in monkey plasma assessed as compound remaining at 1 uM incubated for 6 hrs; assay type: ADME, cell-free, Macaca mulatta; conditions: rhesus monkey
[5] = MRT (0 to infinity) in rat at 2 mg/kg,iv measured upto 24 hrs; assay type: ADME, organism-based; conditions: in vivo
MDA-MB-231 = experiment: Antiproliferative activity against human MDA-MB-231 cells assessed inhibition of cell growth incubated for 72 hrs by SRB assay; assay type: functional, cell-based; conditions: MDA-MB-231, 72 h
[6] = AUC (0-t) in mouse plasma implanted with mouse 4T1 cells at 10 mg/kg,iv measured upto 72 hrs; assay type: ADME, organism-based; set-up: dose 10 mg/kg, time < 72 hrs, route iv
Outline: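 4T1 tumor-bearing mice (4T1 cells implanted in the mammary fat pad) received a single iv dose of 10 mg/kg. Plasma and tumor tissue were sampled up to 72 h, with n = 6. Levels of parent and of released docetaxel were measured. AUC came from noncompartmental analysis, reported as mean ± SD.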

4T1 [7] = experiment: Antitumor activity against mouse 4T1 cells implanted in BALB/c mouse assessed as decrease in S100A9 mRNA expression in lung at 20 mg/kg,iv administrated qd for 2 days by qRT-PCR analysis; assay type: functional, organism-based; conditions: time 2.0 day
Outline: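 Day 19 after 4T1 implantation, mice randomised into five groups; iv vehicle or 20 mg/kg plus ip C12-iE-DAP (50 μg/mouse) and MDP (100 μg/mouse) once daily for 2 days; killed after 48 h; lung mRNA for MMP8, MMP9, PROK2, S100A8, S100A9 and IL-1β by qPCR; mean ± SEM.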

[8] = Tmax in mouse tumor implanted with mouse 4T1 cells at 10 mg/kg,iv measured upto 72 hrs; assay type: ADME, organism-based, Neoplasm
NCI-H1975 = experiment: Antitumor activity against human NCI-H1975 cells xenografted with BALB/c mouse assessed as inhibition of tumor growth at 10 mg/kg,iv administrated once per week for 3 weeks; assay type: functional, organism-based
Outline: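 BALB/c nu/nu mice given subcutaneous human tumour cells in the right flank; dosing began at about 100–120 mm3 mean volume; iv once weekly for 3 weeks, with equimolar parent drug as positive control; tumour volume and weight measured; n = 8, mean ± SEM, ANOVA and Student's t test.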

[9] = Toxicity in female Sprague-Dawley rat assessed as maximal non-toxic dose at iv administration; assay type: organism-based; conditions: in vivo, read-out: MNTD
[10] = Volume of distribution at steady state in male Beagle dog at 2 mg/kg,iv measured upto 24 hrs; assay type: ADME, organism-based, Canis lupus familiaris; conditions: in vivo, read-out: Vdss
[11] = Clearance in Beagle dog at 1 mg/kg,iv measured upto 24 hrs; assay type: ADME, organism-based, Canis lupus familiaris; conditions: in vivo
Outline: (§2)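 Beagle dogs were given a single iv infusion at 1, 2 or 4 mg/kg. Plasma parent drug and released docetaxel were followed over time. Cmax, Tmax, AUC, MRT, t1/2, CL and Vss were reported by sex and for all dogs combined.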

[12] = Drug metabolism in rat feces assessed as metabolite docetaxel formation at 4 mg/kg,iv measured after 24 hrs; assay type: ADME, organism-based; conditions: in vivo
[13] = Clearance in female Beagle dog at 1 mg/kg,iv measured upto 24 hrs; assay type: ADME, organism-based, Canis lupus familiaris; conditions: in vivo; outline: as §2
[14] = Plasma protein binding in human plasma incubated for 4 hrs; assay type: ADME, cell-free; conditions: read-out: PPB (converted)
Cytochrome P450 2B6 = Cytochrome P450 2B6 (Homo sapiens, UniProt P20813); experiment: Inhibition of CYP2B6 in human liver microsomes using probe substrate at 0.1 to 100 uM in presence of NADPH; assay type: ADME, Microsome; conditions: dose 0.1-100 µM
Chain of Cytochrome P450 2B6 (P20813 whole entry): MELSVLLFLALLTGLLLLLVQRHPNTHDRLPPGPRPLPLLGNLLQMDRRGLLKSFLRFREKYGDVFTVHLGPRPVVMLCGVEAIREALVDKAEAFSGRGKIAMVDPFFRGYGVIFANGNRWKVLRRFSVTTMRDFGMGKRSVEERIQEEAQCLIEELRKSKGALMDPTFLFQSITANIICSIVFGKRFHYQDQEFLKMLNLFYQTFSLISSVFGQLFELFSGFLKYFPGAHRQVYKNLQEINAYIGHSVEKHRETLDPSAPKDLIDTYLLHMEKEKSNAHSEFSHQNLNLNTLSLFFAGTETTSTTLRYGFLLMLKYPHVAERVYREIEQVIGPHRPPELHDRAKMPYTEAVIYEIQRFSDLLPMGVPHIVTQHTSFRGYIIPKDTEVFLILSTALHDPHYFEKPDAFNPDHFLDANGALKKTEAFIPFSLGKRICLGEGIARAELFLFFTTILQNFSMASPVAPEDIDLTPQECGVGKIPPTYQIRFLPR

[15] = Half life in male Beagle dog at 2 mg/kg,iv measured upto 24 hrs; assay type: ADME, organism-based, Canis lupus familiaris; conditions: in vivo
[16] = Drug metabolism in rat bile assessed as metabolite docetaxel formation at 4 mg/kg,iv measured after 24 hrs; assay type: ADME, organism-based; conditions: in vivo
OVCAR-3 = experiment: Antiproliferative activity against human OVCAR-3 cells assessed inhibition of cell growth incubated for 72 hrs by SRB assay; assay type: functional, cell-based; conditions: OVCAR-3, 72 h
4T1 [17] = experiment: Antitumor activity against mouse 4T1 cells implanted in BALB/c mouse assessed as decrease in neutrophil in peripheral blood at 20 mg/kg,iv administrated qd for 2 days by blood smear staining microscopic analysis; assay type: functional, organism-based; conditions: time 2.0 day
Outline: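 Day 19 after 4T1 implantation, mice randomised into five groups; iv vehicle or 20 mg/kg plus ip C12-iE-DAP (50 μg/mouse) and MDP (100 μg/mouse) once daily for 2 days; blood taken 6 h later; neutrophils/leukocytes counted on stained blood smears at 1000× light microscopy.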

[18] = AUC (0-t) in rat at 2 mg/kg,iv measured upto 24 hrs; assay type: ADME, organism-based; set-up: dose 2 mg/kg, time < 24 hrs, route iv; conditions: in vivo; outline: as §1
[19] = MRT (0 to infinity) in female rat at 8 mg/kg,iv measured upto 24 hrs; assay type: ADME, organism-based; conditions: in vivo
[20] = Volume of distribution at steady state in female rat at 2 mg/kg,iv measured upto 24 hrs; assay type: ADME, organism-based; conditions: in vivo, read-out: Vdss
[21] = Half life in rat at 2 mg/kg,iv measured upto 24 hrs; assay type: ADME, organism-based; conditions: in vivo
[22] = Plasma protein binding in dog plasma incubated for 4 hrs; assay type: ADME, cell-free, Canis lupus familiaris; conditions: read-out: PPB (converted)
[23] = Prodrug conversion in mouse tumor implanted with mouse 4T1 cells assessed as half life of docetaxel at 4 mg/kg,iv measured upto 72 hrs; assay type: ADME, organism-based, Neoplasm; conditions: in vivo
4T1 [24] = experiment: Antitumor activity against mouse 4T1 cells implanted in BALB/c mouse assessed as decrease in serum S100A9 level at 20 mg/kg,iv administrated once per week for 4 weeks by ELISA; assay type: functional, organism-based
Outline: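 4T1 fat-pad model in BALB/c mice, iv 5–20 mg/kg once weekly for 4 weeks, with vehicle and naive groups; serum MMP9, TIMP-1, IL-6 and S100A9 measured by mouse ELISA kits.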

4T1 [25] = experiment: Antitumor activity against mouse 4T1 cells implanted in BALB/c mouse assessed as decrease in spleen MMP9 expression level at 5 to 20 mg/kg,iv administrated once per week for 4 weeks by western blot assay; assay type: functional, organism-based; conditions: dose 5-20 mg/kg
Outline: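 4T1 fat-pad model in BALB/c mice, iv once weekly for 4 weeks; MMP9, MMP2 and NOD1 in spleen, lung and tumour by western blot, β-actin loading control; bands averaged over five mice per group, representative of two independent experiments.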

For CC(=O)O[C@@]12CO[C@@H]1C[C@H](O)[C@@]1(C)C(=O)[C@H](O)C3=C(C)[C@@H](OC(=O)[C@H](O)[C@@H](NC(=O)OC(C)(C)C)c4ccccc4)C[C@@](O)([C@@H](OC(=O)c4ccccc4)[C@H]21)C3(C)C [DOCETAXEL ANHYDROUS], the Activity (4T1 [1]) was “inactive” and the Activity (4T1 [2]) was 36.4%.
In the case of CC(=O)O[C@@]12CO[C@@H]1C[C@H](O)[C@@]1(C)C(=O)[C@H](O)C3=C(C)[C@@H](OC(=O)[C@H](OC(=O)CCC(=O)NCCCC[C@H](NC(=O)CC[C@@H](NC(=O)[C@H](C)NC(=O)/C=C/c4ccc(F)cc4Cl)C(N)=O)C(=O)O)[C@@H](NC(=O)OC(C)(C)C)c4ccccc4)C[C@@](O)([C@@H](OC(=O)c4ccccc4)[C@H]21)C3(C)C, the AUC(0-inf) [3] is reported as 15300 ng·h/mL, the Stability [4] is reported as “Stable” and the MRT inf [5] is reported as 11.3 min. For the same compound, the IC50 (MDA-MB-231) was 16.3 nM, the AUC(0-t) at 72 h [6] was 3.33 µM·h and the Activity (4T1 [7]) was “Active”. The Tmax [8] was 15 min, the inhibition (NCI-H1975) was “Active” and the NOAEL [9] was 2 mg/kg. The Vd [10] was 0.09 L/kg, the clearance [11] was 11.5 mL/min/kg and the Drug metabolism [12] was “Metabolite_Detected”. The clearance [13] was 11.2 mL/min/kg, the fraction unbound at 4 h [14] was 0.007 and the “inhibition (INH)” value (Cytochrome P450 2B6) was “Not Active”. The half-life [15] was 30.2 min, the Drug metabolism [16] was “Metabolite_Detected” and the IC50 (OVCAR-3) was 16.3 nM. For the same compound, the Activity (4T1 [17]) was “Active”, the AUC(0-t) at 24 h [18] was 5200 ng·h/mL and the MRT inf [19] was 28.2 min. The Vd [20] was 0.067 L/kg, the half-life [21] was 7.8 min and the fraction unbound at 4 h [22] was 0.003. The t1/2 [23] was 59 h, the Activity (4T1 [24]) was “Active” and the Activity (4T1 [25]) was “Active”.
